# How the values were obtained:
# [1] = Binding affinity to pMFST TAGTCGT mismatch site B
# Method in brief: (§1)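 DNase I footprinting titrations on the 5′ end-labeled PCR product of the relevant plasmid (pMFST or pMFST2). DNA was equilibrated with polyamide or water (control) for 12–16 h at room temperature before DNase I cleavage. Binding isotherms gave equilibrium association constants (M−1), reported as the mean of three titrations.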
# [2] = Binding affinity to pMFST TAGTGGT match site; method in brief: as §1
# [3] = Binding affinity to pMFST5 forward hairpin binding M site
# Method in brief: (§2)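 Quantitative DNase I footprinting on the 301 bp 5′ end-labeled PCR product of plasmid pMFST5, using 1 pM to 100 nM polyamide across 11 lanes. DNA was incubated with polyamide or water for 12–16 h at room temperature before DNase I digestion. Equilibrium association constants (M−1) from binding isotherms are the mean of three experiments.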
# [4] = Binding affinity to pMFST5 slipped extended S site; method in brief: as §2
# [5] = Binding affinity to pMFST5 overlapped extended O site; method in brief: as §2
# [6] = Binding affinity to pMFST ATGGTCA match site; method in brief: as §1
# [7] = Binding affinity to pMFST AACGACT mismatch site A; method in brief: as §1
# [8] = Binding affinity to pMFST2 TAGGTGT match site; method in brief: as §1
# [9] = Binding affinity to pMFST2 TAGGTCT mismatch site A; method in brief: as §1
# [10] = Binding affinity to pMFST2 TAGCTGT mismatch site B; method in brief: as §1
# [11] = Binding affinity to pMFST TAGCACA mismatch site B; method in brief: as §1
# [12] = Binding affinity to pMFST ATATGGT mismatch site A; method in brief: as §1
compound,measurement,setting,value
CN(C)CCCNC(=O)CCNC(=O)c1cc(NC(=O)c2cc(NC(=O)c3cc(NC(=O)c4cc(NC(=O)[C@@H](CCN)NC(=O)c5nc(NC(=O)c6nc(NC(=O)CCNC(=O)c7nccn7C)cn6C)cn5C)cn4C)cn3C)cn2C)cn1C,Ka,[1],6.2 10^7/M
same,Ka,[2],8 10^8/M
CN(C)CCCNC(=O)CCNC(=O)c1cc(NC(=O)c2cc(NC(=O)c3cc(NC(=O)c4nc(NC(=O)CNC(=O)c5cc(NC(=O)c6cc(NC(=O)c7nc(NC(=O)c8nccn8C)cn7C)cn6C)cn5C)cn4C)cn3C)cn2C)cn1C,Ka,[3],7 10^8/M
same,Ka,[4],1.3 10^9/M
same,Ka,[5],5.9 10^8/M
CN(C)CCCNC(=O)CCNC(=O)c1cc(NC(=O)c2cc(NC(=O)c3cc(NC(=O)c4nc(NC(=O)[C@@H](CCN)NC(=O)c5cc(NC(=O)c6cc(NC(=O)c7nc(NC(=O)c8nccn8C)cn7C)cn6C)cn5C)cn4C)cn3C)cn2C)cn1C,Ka,[3],9.8 10^9/M
same,Ka,[6],4.4 10^9/M
same,Ka,[7],1.5 10^8/M
same,Ka,[5],4.7 10^9/M
CN(C)CCCNC(=O)CCNC(=O)c1cc(NC(=O)c2cc(NC(=O)c3cc(NC(=O)c4cc(NC(=O)[C@H](N)CCNC(=O)c5nc(NC(=O)c6cc(NC(=O)c7nc(NC(=O)c8nccn8C)cn7C)cn6C)cn5C)cn4C)cn3C)cn2C)cn1C,Ka,[8],4.4 10^10/M
same,Ka,[9],1.1 10^10/M
same,Ka,[10],1.1 10^9/M
CN(C)CCCNC(=O)CCNC(=O)c1cc(NC(=O)c2cc(NC(=O)c3cc(NC(=O)c4nc(NC(=O)[C@H](N)CCNC(=O)c5cc(NC(=O)c6cc(NC(=O)c7nc(NC(=O)c8nccn8C)cn7C)cn6C)cn5C)cn4C)cn3C)cn2C)cn1C,Ka,[6],4.9 10^10/M
same,Ka,[11],3.9 10^8/M
same,Ka,[7]; in the assay text read “mismatch site C” for “mismatch site A”,1.8 10^10/M
CN(C)CCCNC(=O)CCNC(=O)c1cc(NC(=O)c2cc(NC(=O)c3cc(NC(=O)c4cc(NC(=O)[C@@H](CCN)NC(=O)c5nc(NC(=O)c6cc(NC(=O)c7nc(NC(=O)c8nccn8C)cn7C)cn6C)cn5C)cn4C)cn3C)cn2C)cn1C,Ka,[8],3 10^8/M
same,Ka,[9],8.5 10^7/M
CN(C)CCCNC(=O)CCNC(=O)c1cc(NC(=O)c2cc(NC(=O)c3cc(NC(=O)c4cc(NC(=O)[C@H](N)CCNC(=O)c5nc(NC(=O)c6nc(NC(=O)CCNC(=O)c7nccn7C)cn6C)cn5C)cn4C)cn3C)cn2C)cn1C,Ka,[1],6.2 10^9/M
same,Ka,[2],4.3 10^10/M
same,Ka,[12],9.9 10^8/M

# From ChEMBL document CHEMBL1137515, “Alpha-diaminobutyric acid-linked hairpin polyamides” (Bioorg Med Chem, 2007)
